Measurements published in ChEMBL document CHEMBL5303300, “EUbOPEN Chemogenomics Library - Multiplex” (2023).
Where “and” joins values, the source holds several entries; their conditions need not be identical. Equal values may be shown once.

Tested on: Fibroblast
Assay: Multiplex assay against human fibroblast
Type: toxicity, cell-based
Conditions: number of replicates 2
Method in brief: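 At seeding, live cells were stained with Hoechst33342, BioTracker Green Microtubule Cytoskeleton Dye, MitoTracker Red and Annexin V Alexa Fluor 680. After compound addition they were imaged on a CQ1 microscope at 37°C and 5% CO2, and CellPathfinder machine-learning gating sorted them into Hoechst high-intensity objects or normal cells, with normal cells further split into healthy, pyknosed or fragmented nuclei and pyknosed cells into mitotic or apoptotic. Tubulin, mitochondrial-mass and membrane-permeability phenotypes are given as per cents of cells with healthy nuclei.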

[1] = 12 h, 1 µM, compound concentration 1 uM
[2] = 12 h, 10 µM, compound concentration 10 uM
[3] = 24 h, 1 µM, compound concentration 1 uM
[4] = 24 h, 10 µM, compound concentration 10 uM
[5] = 48 h, 1 µM, compound concentration 1 uM
[6] = 48 h, 10 µM, compound concentration 10 uM

Compound: COc1cc(C(=O)NC2CCN(C)CC2)ccc1Nc1ncc(C(F)(F)F)c(NCc2ccc(C)cc2N(C)S(C)(=O)=O)n1.O=CO.O=CO
- Population Apoptotic (%) [1]: 44% and 53%
- Population Fragmented Nuclei (%) [1]: 24% and 14%
- Population Healthy Nuclei (%) [1]: 64% and 61%
- Population Hoechst High Intensity Objects (%) [1]: 1% and 0%
- Population Membrane Permeable-Phenotype (%) [1]: 8% and 11%
- Population Mitochondria Different-Phenotype (%) [1]: 3% and 4%
- Population Mitotic Cells (%) [1]: 55% and 46%
- Population Normal (%) [1]: 98% and 100%
- Population Pyknosed Nuclei (%) [1]: 10% and 24%
- Population Tubulin-Different-Phenotype (%) [1]: 64% and 46%
- Total Cell Count [1]: 277 and 215
- Population Apoptotic (%) [2]: 63% and 46%
- Population Fragmented Nuclei (%) [2]: 6% and 16%
- Population Healthy Nuclei (%) [2]: 27% and 55%
- Population Hoechst High Intensity Objects (%) [2]: 0%
- Population Membrane Permeable-Phenotype (%) [2]: 6% and 8%
- Population Mitochondria Different-Phenotype (%) [2]: 15%
- Population Mitotic Cells (%) [2]: 36% and 53%
- Population Normal (%) [2]: 100% and 99%
- Population Pyknosed Nuclei (%) [2]: 66% and 27%
- Population Tubulin-Different-Phenotype (%) [2]: 67% and 69%
- Total Cell Count [2]: 168 and 259
- Population Apoptotic (%) [3]: 63% and 64%
- Population Fragmented Nuclei (%) [3]: 21% and 17%
- Population Healthy Nuclei (%) [3]: 70% and 66%
- Population Hoechst High Intensity Objects (%) [3]: 1% and 0%
- Population Membrane Permeable-Phenotype (%) [3]: 4% and 6%
- Population Mitochondria Different-Phenotype (%) [3]: 9% and 6%
- Population Mitotic Cells (%) [3]: 36% and 35%
- Population Normal (%) [3]: 98% and 100%
- Population Pyknosed Nuclei (%) [3]: 8% and 16%
- Population Tubulin-Different-Phenotype (%) [3]: 53% and 38%
- Total Cell Count [3]: 268 and 243
- Population Apoptotic (%) [4]: 94% and 92%
- Population Fragmented Nuclei (%) [4]: 5% and 12%
- Population Healthy Nuclei (%) [4]: 9% and 16%
- Population Hoechst High Intensity Objects (%) [4]: 0% and 1%
- Population Mitochondria Different-Phenotype (%) [4]: 23% and 62%
- Population Mitotic Cells (%) [4]: 5% and 7%
- Population Normal (%) [4]: 99% and 98%
- Population Pyknosed Nuclei (%) [4]: 85% and 70%
- Population Tubulin-Different-Phenotype (%) [4]: 84% and 77%
- Total Cell Count [4]: 135 and 166
- Population Apoptotic (%) [5]: 94% and 90%
- Population Fragmented Nuclei (%) [5]: 27% and 25%
- Population Healthy Nuclei (%) [5]: 66% and 65%
- Population Hoechst High Intensity Objects (%) [5]: 0%
- Population Membrane Permeable-Phenotype (%) [5]: 6% and 5%
- Population Mitochondria Different-Phenotype (%) [5]: 5% and 2%
- Population Mitotic Cells (%) [5]: 5% and 9%
- Population Normal (%) [5]: 99%
- Population Pyknosed Nuclei (%) [5]: 6% and 8%
- Population Tubulin-Different-Phenotype (%) [5]: 43% and 20%
- Total Cell Count [5]: 267 and 253
- Population Apoptotic (%) [6]: 97% and 96%
- Population Fragmented Nuclei (%) [6]: 27% and 31%
- Population Healthy Nuclei (%) [6]: 16% and 15%
- Population Hoechst High Intensity Objects (%) [6]: 0%
- Population Membrane Permeable-Phenotype (%) [6]: 31% and 30%
- Population Mitochondria Different-Phenotype (%) [6]: 9% and 26%
- Population Mitotic Cells (%) [6]: 2% and 3%
- Population Normal (%) [6]: 100%
- Population Pyknosed Nuclei (%) [6]: 56% and 53%
- Population Tubulin-Different-Phenotype (%) [6]: 81% and 78%
- Total Cell Count [6]: 132 and 153

Compound: Cc1onc(-c2ccccc2Cl)c1C(=O)N(C)c1ccc(Cl)cc1
- Population Apoptotic (%) [1]: 35%
- Population Fragmented Nuclei (%) [1]: 11% and 12%
- Population Healthy Nuclei (%) [1]: 66% and 69%
- Population Hoechst High Intensity Objects (%) [1]: 0%
- Population Membrane Permeable-Phenotype (%) [1]: 6% and 8%
- Population Mitochondria Different-Phenotype (%) [1]: 0%
- Population Mitotic Cells (%) [1]: 64%
- Population Normal (%) [1]: 100%
- Population Pyknosed Nuclei (%) [1]: 22% and 18%
- Population Tubulin-Different-Phenotype (%) [1]: 16% and 12%
- Total Cell Count [1]: 167 and 197
- Population Apoptotic (%) [2]: 36% and 47%
- Population Fragmented Nuclei (%) [2]: 8%
- Population Healthy Nuclei (%) [2]: 67% and 72%
- Population Hoechst High Intensity Objects (%) [2]: 0%
- Population Membrane Permeable-Phenotype (%) [2]: 8% and 11%
- Population Mitochondria Different-Phenotype (%) [2]: 2%
- Population Mitotic Cells (%) [2]: 63% and 52%
- Population Normal (%) [2]: 100%
- Population Pyknosed Nuclei (%) [2]: 24% and 18%
- Population Tubulin-Different-Phenotype (%) [2]: 18% and 15%
- Total Cell Count [2]: 185 and 192
- Population Apoptotic (%) [3]: 44% and 31%
- Population Fragmented Nuclei (%) [3]: 8% and 13%
- Population Healthy Nuclei (%) [3]: 66% and 64%
- Population Hoechst High Intensity Objects (%) [3]: 0%
- Population Membrane Permeable-Phenotype (%) [3]: 7% and 6%
- Population Mitochondria Different-Phenotype (%) [3]: 0%
- Population Mitotic Cells (%) [3]: 55% and 68%
- Population Normal (%) [3]: 100%
- Population Pyknosed Nuclei (%) [3]: 24% and 22%
- Population Tubulin-Different-Phenotype (%) [3]: 13% and 9%
- Total Cell Count [3]: 157 and 204
- Population Apoptotic (%) [4]: 56% and 57%
- Population Fragmented Nuclei (%) [4]: 5% and 8%
- Population Healthy Nuclei (%) [4]: 72% and 74%
- Population Hoechst High Intensity Objects (%) [4]: 0%
- Population Membrane Permeable-Phenotype (%) [4]: 5% and 8%
- Population Mitochondria Different-Phenotype (%) [4]: 4% and 0%
- Population Mitotic Cells (%) [4]: 43% and 42%
- Population Normal (%) [4]: 100% and 99%
- Population Pyknosed Nuclei (%) [4]: 22% and 17%
- Population Tubulin-Different-Phenotype (%) [4]: 15% and 11%
- Total Cell Count [4]: 166 and 203
- Population Apoptotic (%) [5]: 42% and 56%
- Population Fragmented Nuclei (%) [5]: 8% and 14%
- Population Healthy Nuclei (%) [5]: 72% and 68%
- Population Hoechst High Intensity Objects (%) [5]: 0%
- Population Membrane Permeable-Phenotype (%) [5]: 2% and 3%
- Population Mitochondria Different-Phenotype (%) [5]: 0%
- Population Mitotic Cells (%) [5]: 57% and 43%
- Population Normal (%) [5]: 100%
- Population Pyknosed Nuclei (%) [5]: 18% and 17%
- Population Tubulin-Different-Phenotype (%) [5]: 9% and 4%
- Total Cell Count [5]: 148 and 214
- Population Apoptotic (%) [6]: 65% and 54%
- Population Healthy Nuclei (%) [6]: 77% and 74%
- Population Hoechst High Intensity Objects (%) [6]: 0%
- Population Membrane Permeable-Phenotype (%) [6]: 7% and 4%
- Population Mitochondria Different-Phenotype (%) [6]: 1% and 0%
- Population Mitotic Cells (%) [6]: 34% and 45%
- Population Normal (%) [6]: 100%
- Population Pyknosed Nuclei (%) [6]: 18% and 9%
- Population Tubulin-Different-Phenotype (%) [6]: 11% and 8%
- Total Cell Count [6]: 157 and 221

Compound: CS(=O)(=O)c1ccc(NC(=O)c2cccc(COc3ccc(Br)cc3CNCCO)c2)c(Cl)c1.O=CO
- Population Apoptotic (%) [1]: 47% and 51%
- Population Fragmented Nuclei (%) [1]: 11%
- Population Healthy Nuclei (%) [1]: 64% and 70%
- Total Cell Count [1]: 184 and 209
- Population Apoptotic (%) [2]: 56%
- Population Fragmented Nuclei (%) [2]: 22% and 14%
- Population Healthy Nuclei (%) [2]: 58% and 59%
- Total Cell Count [2]: 327 and 259
- Population Apoptotic (%) [3]: 61% and 71%
- Population Fragmented Nuclei (%) [3]: 11%
- Population Healthy Nuclei (%) [3]: 60% and 68%
- Population Pyknosed Nuclei (%) [3]: 19%
- Total Cell Count [3]: 187 and 198
- Population Apoptotic (%) [4]: 57% and 85%
- Population Fragmented Nuclei (%) [4]: 15% and 18%
- Population Healthy Nuclei (%) [4]: 65% and 64%
- Total Cell Count [4]: 227 and 235
- Population Apoptotic (%) [5]: 76% and 80%
- Population Fragmented Nuclei (%) [5]: 16% and 17%
- Population Healthy Nuclei (%) [5]: 64% and 70%
- Population Pyknosed Nuclei (%) [5]: 19%
- Total Cell Count [5]: 178 and 216
- Population Apoptotic (%) [6]: 85% and 87%
- Population Fragmented Nuclei (%) [6]: 16% and 13%
- Population Healthy Nuclei (%) [6]: 70% and 72%
- Population Pyknosed Nuclei (%) [6]: 14%
- Total Cell Count [6]: 211 and 226
